Data from ChEMBL document CHEMBL3580656, “Chrodrimanins I and J from the Antarctic Moss-Derived Fungus Penicillium funiculosum GWT2-24” (J Nat Prod, 2015).

Experiments:
[1] = system: Influenza A virus; test: Antiviral activity against influenza A virus (A/Puerto Rico/8/34(H1N1)) infected in MDCK cells incubated for 48 hrs assessed as inhibition of virus-induced cytopathic effect by crystal violet staining assay; assay type: functional, organism-based; details: A/Puerto Rico/8/1934(H1N1)
Method in brief: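 Ribavirin served as the positive control. The value is reported as an IC50 in μM.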

[2] = system: A549; test: Cytotoxicity against human A549 cells by sulforhodamine B assay; assay type: functional, cell-based
Method in brief: (§1)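 Four human lines tested (K562, HL-60, HeLa, A-549) with adriamycin as positive control. Potency is expressed as IC50.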

[3] = system: Escherichia coli; test: Antibacterial activity against Escherichia coli; assay type: functional
[4] = system: K562; test: Cytotoxicity against human K562 cells by sulforhodamine B assay; assay type: functional, cell-based; method in brief: as §1
[5] = system: HL-60; test: Cytotoxicity against human HL60 cells by sulforhodamine B assay; assay type: functional, cell-based; method in brief: as §1
[6] = system: Staphylococcus aureus; test: Antibacterial activity against Staphylococcus aureus; assay type: functional
[7] = system: HeLa; test: Cytotoxicity against human HeLa cells by sulforhodamine B assay; assay type: functional, cell-based; method in brief: as §1

CC1(C)C(=O)CC[C@@]2(C)[C@H]1CC[C@]1(C)Oc3cc(O)c4c(c3C[C@@H]21)C[C@@H](O)CC4=O
IC50 [1]: > 200 µM | IC50 [2]: > 50 µM | MIC [3]: > 600 µg/mL | IC50 [4]: > 50 µM | IC50 [5]: > 50 µM | MIC [6]: > 600 µg/mL | IC50 [7]: > 50 µM

CC1(C)C(=O)C=C[C@@]2(C)[C@H]1CC[C@]1(C)Oc3cc(O)c4c(c3C[C@@H]21)C[C@@H](O)CC4=O
IC50 [1]: > 200 µM | IC50 [2]: > 50 µM | MIC [3]: > 600 µg/mL | IC50 [4]: > 50 µM | IC50 [5]: > 50 µM | MIC [6]: > 600 µg/mL | IC50 [7]: > 50 µM

C[C@@H]1Cc2c3c(cc(O)c2C(=O)O1)O[C@@]1(C)[C@@H](O)C[C@H]2C(C)(C)C(=O)C=C[C@]2(C)[C@@H]1C3
IC50 [1]: 21 µM | IC50 [2]: > 50 µM | MIC [3]: > 600 µg/mL | IC50 [4]: > 50 µM | IC50 [5]: > 50 µM | MIC [6]: > 600 µg/mL | IC50 [7]: > 50 µM

C[C@H]1OC(=O)c2c(O)cc3c(c2[C@H]1O)C[C@H]1[C@@]2(C)C=CC(=O)C(C)(C)[C@@H]2C[C@H](O)[C@]1(C)O3
IC50 [1]: > 200 µM | IC50 [2]: > 50 µM | MIC [3]: > 600 µg/mL | IC50 [4]: > 50 µM | IC50 [5]: > 50 µM | MIC [6]: > 600 µg/mL | IC50 [7]: > 50 µM

CC(=O)O[C@@H]1c2c3c(cc(O)c2C(=O)O[C@@H]1C)O[C@@]1(C)[C@@H](O)C[C@H]2C(C)(C)C(=O)C=C[C@]2(C)[C@@H]1C3
IC50 [1]: 55 µM | IC50 [2]: > 50 µM | MIC [3]: > 600 µg/mL | IC50 [4]: > 50 µM | IC50 [5]: > 50 µM | MIC [6]: > 600 µg/mL | IC50 [7]: > 50 µM

C[C@@H]1Cc2c3c(cc(O)c2C(=O)O1)O[C@@]1(C)[C@@H](O)C[C@H]2C(C)(C)[C@@H](O)CC[C@]2(C)[C@@H]1C3
IC50 [1]: 57 µM | IC50 [2]: > 50 µM | MIC [3]: > 600 µg/mL | IC50 [4]: > 50 µM | IC50 [5]: > 50 µM | MIC [6]: > 600 µg/mL | IC50 [7]: > 50 µM

C[C@@H]1Cc2c3c(cc(O)c2C(=O)O1)O[C@@]1(C)[C@@H](O)C[C@H]2C(C)(C)C(=O)CC[C@]2(C)[C@@H]1C3
IC50 [1]: > 200 µM | IC50 [2]: > 50 µM | MIC [3]: > 600 µg/mL | IC50 [4]: > 50 µM | IC50 [5]: > 50 µM | MIC [6]: > 600 µg/mL | IC50 [7]: > 50 µM
